We go through 23 compounds from ChEMBL document CHEMBL1138361, “4-acyl-1-(4-aminoalkoxyphenyl)-2-ketopiperazines as a novel class of non-brain-penetrant histamine H3 receptor antagonists” (J Med Chem, 2007).

The nature of data set [1]: Partition coefficient, log D at pH 7.4. Type of data set: physicochemical. As to conditions: octanol/water. An outline of the steps:
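Compound in phosphate buffer was shaken with buffer-saturated octanol (3 × 50 inversions). Phases were separated by centrifugation at 300g for 15 min. Both phases were quantified by HPLC, and log D was calculated from peak areas normalized to injection volume.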

Data set [2] can be described thus: AUC in CD Sprague-Dawley rat at 1.0 mg/kg, iv. Type of data set: ADME, organism-based. Set-up: dose 1 mg/kg, route intravenous. As to conditions: plasma. An outline of the steps: (§1)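 Single iv and oral doses given to male CD Sprague-Dawley rats (1 mg/kg iv, 3 mg/kg po) and male Beagle dogs (1 mg/kg iv, 2 mg/kg po). Vehicle was a DMSO-PEG 200-water (5:45:50) solution. Serial and terminal blood samples were taken at time points up to 7, 12 or 24 h postdose.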

The nature of data set [3]: AUC in CD Sprague-Dawley rat at 3.0 mg/kg, po. Type of data set: ADME, organism-based. More on the design: dose 3 mg/kg, route oral. Conditions: plasma. An outline of the steps: as §1
The nature of data set [4]: Volume of distribution in CD Sprague-Dawley rat at 1.0 mg/kg, iv. The data set is classed as ADME, organism-based. Set-up: dose 1 mg/kg, route intravenous. Conditions: in vivo. An outline of the steps: as §1
The nature of data set [5]: Half life in CD Sprague-Dawley rat at 1.0 mg/kg, iv. Set-up: dose 1 mg/kg, route intravenous. Type of data set: ADME, organism-based. Conditions: in vivo. The essentials:
as §1

Data set [6] is described as follows: Oral bioavailability in CD Sprague-Dawley rat at 3.0 mg/kg, po. The data set is classed as ADME, organism-based. Conditions: in vivo. An outline of the steps:
as §1

The nature of data set [7]: Clearance in CD Sprague-Dawley rat at 1.0 mg/kg, iv. More on the design: dose 1 mg/kg, route intravenous. The data set is classed as ADME, organism-based. As to conditions: in vivo. The essentials: as §1
The nature of data set [8]: Cmax in CD Sprague-Dawley rat at 3.0 mg/kg, po. Type of data set: ADME, organism-based. Set-up: dose 3 mg/kg, route oral. Conditions: in vivo. The essentials:
as §1

The nature of data set [9]: Cmax in CD Sprague-Dawley rat at 1.0 mg/kg, iv. Set-up: dose 1 mg/kg, route intravenous. Conditions: in vivo. The data set is classed as ADME, organism-based. An outline of the steps:
as §1

The nature of data set [10]: Tmax in CD Sprague-Dawley rat at 1.0 mg/kg, iv. As to conditions: in vivo. More on the design: dose 1 mg/kg, route intravenous. Type of data set: ADME, organism-based. An outline of the steps:
as §1

Data set [11] in a line: Tmax in CD Sprague-Dawley rat at 3.0 mg/kg, po. Type of data set: ADME, organism-based. Set-up: dose 3 mg/kg, route oral. Conditions: in vivo. An outline of the steps:
as §1

The nature of data set [12]: Oral bioavailability in Beagle dog at 2.0 mg/kg, po. The data set is classed as ADME, organism-based, Canis lupus familiaris. Conditions: in vivo. The essentials: as §1
Data set [13] is described as follows: Ratio of drug level in brain to blood in CD Sprague-Dawley rat at 1 mg/kg, iv after 5 mins. Type of data set: ADME, organism-based. More on the design: dose 1 mg/kg, route intravenous. As to conditions: brain and blood. The essentials:
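Male CD Sprague-Dawley rats were dosed iv in DMSO-PEG 200-water (5:45:50). Blood and brain were collected 5 min postdose under terminal isoflurane anesthesia. Blood was protein-precipitated; brain was homogenized and extracted. Parent drug was quantified by LCMS/MS.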

Data set [14] in a line: Clearance in Beagle dog at 1.0 mg/kg, iv. Type of data set: ADME, organism-based, Canis lupus familiaris. More on the design: dose 1 mg/kg, route intravenous. Conditions: in vivo. The essentials: as §1
Data set [15] can be described thus: Volume of distribution in Beagle dog at 1.0 mg/kg, iv. The data set is classed as ADME, organism-based, Canis lupus familiaris. More on the design: dose 1 mg/kg, route intravenous. Conditions: in vivo. An outline of the steps:
as §1

The nature of data set [16]: Tmax in Beagle dog at 1.0 mg/kg, iv. Type of data set: ADME, organism-based, Canis lupus familiaris. More on the design: dose 1 mg/kg, route intravenous. Conditions: in vivo. An outline of the steps: as §1
Data set [17] in a line: AUC in Beagle dog at 1.0 mg/kg, iv. Conditions: plasma. More on the design: dose 1 mg/kg, route intravenous. The data set is classed as ADME, organism-based, Canis lupus familiaris. The essentials: as §1
A short description of data set [18]: Half life in Beagle dog at 1.0 mg/kg, iv. The data set is classed as ADME, organism-based, Canis lupus familiaris. More on the design: dose 1 mg/kg, route intravenous. As to conditions: in vivo. The essentials:
as §1

The nature of data set [19]: Tmax in Beagle dog at 2.0 mg/kg, po. Type of data set: ADME, organism-based, Canis lupus familiaris. More on the design: dose 2 mg/kg, route oral. Conditions: in vivo. An outline of the steps:
as §1

The nature of data set [20]: Cmax in Beagle dog at 1.0 mg/kg, iv. The data set is classed as ADME, organism-based, Canis lupus familiaris. More on the design: dose 1 mg/kg, route intravenous. Conditions: in vivo. An outline of the steps: as §1
The nature of data set [21]: Cmax in Beagle dog at 2.0 mg/kg, po. The data set is classed as ADME, organism-based, Canis lupus familiaris. More on the design: dose 2 mg/kg, route oral. As to conditions: in vivo. The essentials:
as §1

Data set [22] in a line: AUC in Beagle dog at 2.0 mg/kg, po. Conditions: plasma. The data set is classed as ADME, organism-based, Canis lupus familiaris. More on the design: dose 2 mg/kg, route oral. An outline of the steps: as §1

Broadly, the logD is lipophilicity at a set pH, counting ionised and neutral species. On to `CC(C)N1CCC(Oc2ccc(N3CCN(C(=O)c4ccc(C#N)cc4)CC3=O)cc2)CC1`, for which the pH-dependent lipophilicity (logD) in data set [1] is -0.64.

As for `O=C(c1ccncc1)N1CCN(c2ccc(OCCCN3CCCCC3)cc2)C(=O)C1`, the log distribution coefficient (logD) in data set [1] was -1.6.

As to `O=C(c1cnn2cccnc12)N1CCN(c2ccc(OCCCN3CCCCC3)cc2)C(=O)C1`, the logD in data set [1] is -1.1.

On to `O=C(c1ccc(F)cc1)N1CCN(c2ccc(OCCCN3CCCCCC3)cc2)C(=O)C1`, for which the log distribution coefficient (logD) in data set [1] was -0.47.

For `O=C(c1cc(F)cc(F)c1)N1CCN(c2ccc(OCCCN3CCCCCC3)cc2)C(=O)C1`, in data set [1], the logD was found to be 0.24.

`O=C(c1ccc(F)cc1F)N1CCN(c2ccc(OCCCN3CCCCCC3)cc2)C(=O)C1` showed a logD in [1] of 0.15.

Usually AUC stands for the area under the concentration-time curve, a measure of exposure. A lower AUC goes with low exposure. By Vd is commonly meant a proportionality between amount in the body and measured concentration, not a real space. A lower Vd goes with confinement near the circulation. The half-life is the time in which the quantity being followed falls by half. In general, bioavailability refers to the share of a dose that reaches the circulation, judged against a reference dose that is usually intravenous. As usually defined, the clearance is the volume of plasma or blood freed of the substance per unit of time. High values mean a high capacity for elimination, low ones a low capacity for elimination. What is called Cmax is the highest concentration seen after dosing. As usually defined, the Tmax is the time from dosing to the highest level. On to `C[C@@H]1CCCN1CCCOc1ccc(N2CCN(C(=O)c3ccc(C#N)cc3)CC2=O)cc1.O=CO`, for which the exposure (AUC) in data set [2] was found to be 1190 ng·h/mL; in data set [3], 441 ng·h/mL. Further, the Vd in data set [4] worked out at 2.1 L/kg. This compound also had a half-life in data set [5] of 1.8 h. The same compound yielded a bioavailability in data set [6] of 7%. Moreover, the clearance in [7] was found to be 13 mL/min/kg. In addition, the Cmax in [8] is 52 ng/mL; in data set [9], 729 ng/mL. Also, the values for the Tmax in data set [10] and in data set [11] were 4.8 min and 7 h, respectively. In addition, in data set [1], the logD is -0.59.

Consider `C[C@@H]1CCCN1CCCOc1ccc(N2CCN(C(=O)c3cc(F)cc(F)c3)CC2=O)cc1`, for which the logD in data set [1] is -0.02.

By Kp is commonly meant the ratio of the level in a tissue or fluid to that in plasma or blood. The compound `N#Cc1ccc(C(=O)N2CCN(c3ccc(OC4CCN(C5CCC5)CC4)cc3)C(=O)C2)cc1.O=CO` showed a bioavailability in [12] of 69%. Also, in [13], the Kp at 5 min was determined as 0.2. The AUC in [2] was found to be 601 ng·h/mL; in data set [3], 1150 ng·h/mL; in [17], 1100 ng·h/mL; in data set [22] it was 1540 ng·h/mL. Besides, the values for the clearance in data set [14] and in [7] were 15 mL/min/kg and 27 mL/min/kg, respectively. In addition, the results for the Vd in data set [4] and in [15] were 2.2 L/kg and 2.3 L/kg, respectively. For the same compound, the half-life in [5] was 1.4 h; in data set [18] it was 2.3 h. For the same compound, the time to peak (Tmax) in data set [16] was 4.8 min; in [19], 1 h; in [10] it was 4.8 min; in [11], 1 h. The Cmax stood at 419 ng/mL in [20], 294 ng/mL in data set [21], 149 ng/mL in [8] and 350 ng/mL in data set [9]. In data set [1], this compound came in with a log distribution coefficient (logD) of 0.38.

`O=C(c1cc(F)cc(F)c1)N1CCN(c2ccc(OC3CCN(C4CCC4)CC3)cc2)C(=O)C1` gave a log distribution coefficient (logD) in data set [1] of 0.99.

`C[C@H]1CCCN1CCCOc1ccc(N2CCN(C(=O)c3ccc(F)cc3)CC2=O)cc1` registered a logD in data set [1] of -0.18.

With `O=C(c1ccc(F)cc1F)N1CCN(c2ccc(OC3CCN(C4CCC4)CC3)cc2)C(=O)C1`, in data set [1], the logD stood at 0.95.

In data set [1], `C[C@H]1CCCN1CCCOc1ccc(N2CCN(C(=O)c3ccc(C#N)cc3)CC2=O)cc1` came in with a pH-dependent lipophilicity (logD) of -0.6.

Turning to `C[C@H]1CCCN1CCCOc1ccc(N2CCN(C(=O)c3ccc(F)cc3F)CC2=O)cc1`, the pH-dependent lipophilicity (logD) in data set [1] was -0.13.

In the case of `O=C(c1ccc(Cl)cc1)N1CCN(c2ccc(OC3CCN(C4CCCC4)CC3)cc2)C(=O)C1`, the logD in data set [1] is 1.52.

For the compound `O=C(c1ccc(F)cc1)N1CCN(c2ccc(OC3CCN(C4CCCC4)CC3)cc2)C(=O)C1`, the log distribution coefficient (logD) in [1] worked out at 0.88.

Regarding `N#Cc1ccc(C(=O)N2CCN(c3ccc(OC4CCN(C5CCCC5)CC4)cc3)C(=O)C2)cc1`, the logD in [1] came out at 0.37.

What is called Log D is lipophilicity at a set pH, counting ionised and neutral species. The compound `O=C(c1ccc(F)cc1)N1CCN(c2ccc(OCCCN3CCCCC3)cc2)C(=O)C1` showed a clearance in data set [14] of 9 mL/min/kg. The Vd in data set [15] was determined as 2.9 L/kg. In addition, the half-life in data set [18] was 4.3 h. Further, in data set [1], the “Log D” value worked out at 0.11.

Turning to `N#Cc1ccc(C(=O)N2CCN(c3ccc(OCCCN4CCCC4)cc3)C(=O)C2)cc1`, in data set [1], the pH-dependent lipophilicity (logD) is -1.07.

On to `CS(=O)(=O)c1ccc(C(=O)N2CCN(c3ccc(OC4CCN(C5CCCC5)CC4)cc3)C(=O)C2)cc1`, for which the logD in [1] was -0.46.

On to `O=C(c1ccc(F)cc1)N1CCN(c2ccc(OCCCN3CCCCC3)cc2)C(=O)C1.O=CO`, for which the bioavailability in data set [12] amounted to 86%; in [6] it was 61%. Moreover, the Kp at 5 min in data set [13] stood at 0.3. The area under the curve (AUC) in data set [2] was 437 ng·h/mL; in data set [3] it was 805 ng·h/mL; in data set [17], 1570 ng·h/mL; in data set [22], 3090 ng·h/mL. In [4], the Vd was 2.4 L/kg. This compound also had a half-life in data set [5] of 1.5 h. Moreover, the Tmax in [16] was determined as 4.8 min; in data set [19] it was 0.75 h; in data set [10] it was 4.8 min; in data set [11] it was 3 h. Moreover, the Cmax in [20] worked out at 530 ng/mL; in data set [21], 400 ng/mL; in data set [8], 155 ng/mL; in [9], 300 ng/mL. The same compound yielded a clearance in data set [7] of 37 mL/min/kg. This compound displayed a log distribution coefficient (logD) in data set [1] of 0.12.

Turning to `CS(=O)(=O)c1ccc(C(=O)N2CCN(c3ccc(OCCCN4CCCCC4)cc3)C(=O)C2)cc1`, in data set [1], the logD was -1.19.

In [1], `O=C(c1ccc(F)cc1F)N1CCN(c2ccc(OCCCN3CCCC3)cc2)C(=O)C1` yielded a logD of -0.45.
